Reference: ChEMBL document CHEMBL4311965, “Antimicrobial activity of amphipathic α,α-disubstituted β-amino amide derivatives against ESBL - CARBA producing multi-resistant bacteria; effect of halogenation, lipophilicity and cationic character” (Eur J Med Chem, 2019)
In brackets after ≈: the same amount, converted by molar mass.

Experiments:
Pseudomonas aeruginosa [1] = test: Antibacterial activity against multidrug-resistant Pseudomonas aeruginosa 50692520 producing Verona integron encoded metallo beta-lactamse cultured in MHB medium assessed as reduction in bacterial growth incubated for 24 hrs by microdilution susceptibility test; type: functional; conditions: Pseudomonas aeruginosa, 50692520, 24 h
Method in brief: (§1)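 Broth microdilution per CLSI M07-A9 (modified). Working solutions made from concentrated DMSO stocks kept at r.t., diluted in double-distilled water, final DMSO <1%. Inoculum 1–1.2 x 10⁶ cells/mL in Mueller-Hinton broth, mixed 1:1 with compound. 37 °C, 24 h, four parallels. Read as OD₆₀₀. Where precipitation left residual OD, the point of major OD decrease was taken as the inhibitory concentration.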

Acinetobacter baumannii [2] = test: Antibacterial activity against multidrug-resistant Acinetobacter baumannii K55-13 producing oxcillinase-24 cultured in MHB medium assessed as reduction in bacterial growth incubated for 24 hrs by microdilution susceptibility test; type: functional; conditions: K55-13, 24 h; method in brief: as §1
Escherichia coli [3] = test: Antibacterial activity against multidrug-resistant Escherichia coli 50857972 producing imipenem-type carbapenemase-26 cultured in MHB medium assessed as reduction in bacterial growth incubated for 24 hrs by microdilution susceptibility test; type: functional; conditions: Escherichia coli, 50857972, 24 h; method in brief: as §1
[4] = Selectivity index, ratio of EC50 for hemolytic activity against human RBC to MIC for antibacterial activity against Staphylococcus aureus ATCC 9144; type: toxicity; conditions: human red blood cells (RBC)
Method in brief: (§2)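 Selectivity index is the RBC haemolysis EC50 divided by the MIC against the E. coli or S. aureus reference strain.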

Enterococcus faecium [5] = test: Antibacterial activity against multidrug-resistant Enterococcus faecium 50758899 cultured in BHIB medium assessed as reduction in bacterial growth incubated for 24 hrs by microdilution susceptibility test; type: functional; conditions: Enterococcus faecium, 50758899, 24 h
Method in brief: (§3)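 Enterococci grown in Brain Heart Infusion broth, otherwise broth microdilution per CLSI M07-A9 (modified). Concentrated DMSO stocks kept at r.t. and diluted in double-distilled water, final DMSO <1%. Inoculum 1–1.2 x 10⁶ cells/mL mixed 1:1 with compound. 37 °C, 24 h, four parallels. OD₆₀₀ read-out, lowest concentration with no growth.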

Escherichia coli [6] = test: Antibacterial activity against multidrug-resistant Escherichia coli 50676002 producing New Delhi metallo-beta-lactamase-1 cultured in MHB medium assessed as reduction in bacterial growth incubated for 24 hrs by microdilution susceptibility test; type: functional; conditions: Escherichia coli, 50676002, 24 h; method in brief: as §1
Erythrocyte = test: Hemolytic activity against human RBC incubated for 1 hr; type: cell-based
Method in brief: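 Heparinized human blood washed three times in warm PBS and set to 10% hct. Erythrocytes at 1% v/v final, with compound in PBS (DMSO <1%), shaken 1 h at 37 °C and then centrifuged. Supernatant absorbance read at 405 and 545 nm after PBS background subtraction. Haemolysis taken relative to 1% Triton X-100. Three independent replicates, EC50 averaged.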

Klebsiella pneumoniae [7] = test: Antibacterial activity against multidrug-resistant Klebsiella pneumoniae 50531633 producing New Delhi metallo-beta-lactamase-1 and oxcillinase-181 cultured in MHB medium assessed as reduction in bacterial growth incubated for 24 hrs by microdilution susceptibility test; type: functional; conditions: Klebsiella pneumoniae, 50531633, 24 h; method in brief: as §1
Staphylococcus aureus [8] = test: Antibacterial activity against multidrug-resistant Staphylococcus aureus IHT 99040 cultured in MHB medium assessed as reduction in bacterial growth incubated for 24 hrs by microdilution susceptibility test; type: functional; conditions: IHT 99040, 24 h; method in brief: as §1
[9] = Selectivity index, ratio of EC50 for hemolytic activity against human RBC to MIC for antibacterial activity against Escherichia coli ATCC 25922; type: toxicity; conditions: human red blood cells (RBC); method in brief: as §2
Pseudomonas aeruginosa [10] = test: Antibacterial activity against multidrug-resistant Pseudomonas aeruginosa 50692172 producing New Delhi metallo-beta-lactamase-1 cultured in MHB medium assessed as reduction in bacterial growth incubated for 24 hrs by microdilution susceptibility test; type: functional; conditions: Pseudomonas aeruginosa, 50692172, 24 h; method in brief: as §1
Staphylococcus aureus [11] = test: Antibacterial activity against Staphylococcus aureus ATCC 9144 cultured in MHB medium assessed as no bacterial growth incubated at 37 degC for 24 hrs by microdilution susceptibility test; type: functional; conditions: ATCC 9144, 24 h
Method in brief: (§4)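 Broth microdilution per CLSI M07-A9 with modifications. Inoculum about 2.5–3 x 10⁴ cells/mL in Mueller-Hinton broth, mixed 1:1 with test derivative. DMSO stocks diluted in double-distilled water, final DMSO <1%. Incubation 24 h at 37 °C (20 °C for C. glutamicum). Growth and sterility controls included; oxytetracycline reference.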

Acinetobacter baumannii [12] = test: Antibacterial activity against multidrug-resistant Acinetobacter baumannii K12-21 producing oxcillinase-58 cultured in MHB medium assessed as reduction in bacterial growth incubated for 24 hrs by microdilution susceptibility test; type: functional; conditions: K12-21, 24 h; method in brief: as §1
Staphylococcus aureus [13] = test: Antibacterial activity against multidrug-resistant Staphylococcus aureus WIS cultured in MHB medium assessed as reduction in bacterial growth incubated for 24 hrs by microdilution susceptibility test; type: functional; method in brief: as §1
[14] = tested on: Corynebacterium glutamicum; test: Antibacterial activity against Corynebacterium glutamicum ATCC 13032 cultured in MHB medium assessed as no bacterial growth incubated at 20 degC for 24 hrs by microdilution susceptibility test; type: functional; conditions: ATCC 13032, 24 h; method in brief: as §4
Acinetobacter baumannii [15] = test: Antibacterial activity against multidrug-resistant Acinetobacter baumannii K44-35 producing oxcillinase-23 cultured in MHB medium assessed as reduction in bacterial growth incubated for 24 hrs by microdilution susceptibility test; type: functional; conditions: K44-35, 24 h; method in brief: as §1
Klebsiella pneumoniae [16] = test: Antibacterial activity against multidrug-resistant Klebsiella pneumoniae K47-25 producing carbapenemase-2 cultured in MHB medium assessed as reduction in bacterial growth incubated for 24 hrs by microdilution susceptibility test; type: functional; conditions: K47-25, 24 h; method in brief: as §1
Pseudomonas aeruginosa [17] = test: Antibacterial activity against Pseudomonas aeruginosa PA01 DSM 19880 (ATCC 15692) cultured in MHB medium assessed as no bacterial growth incubated at 37 degC for 24 hrs by microdilution susceptibility test; type: functional; conditions: PAO1 DSM 19880 (ATCC 15692); method in brief: as §4
MRC5 = test: Cytotoxicity against human MRC5 cells assessed as reduction in cell viability incubated for 4 hrs by CellTiter 96 Aqueous One Solution Reagent based assay; conditions: MRC5, 4 h
Method in brief: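 HepG2 and MRC-5 cells seeded at 35 000 and 15 000 cells/well respectively, then held overnight at 37 °C, 5% CO₂. Compounds in serum-free MEM Earle's applied for 4 h. MTS reagent (CellTiter 96 AQueous One) added for a further 1 h, absorbance read at 485 nm. Survival expressed relative to medium (negative) and Triton X-100 (positive) controls.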

Enterococcus faecium [18] = test: Antibacterial activity against multidrug-resistant Enterococcus faecium K36-18 cultured in BHIB medium assessed as reduction in bacterial growth incubated for 24 hrs by microdilution susceptibility test; type: functional; conditions: K36-18, 24 h; method in brief: as §3
Enterococcus faecium [19] = test: Antibacterial activity against multidrug-resistant Enterococcus faecium 50673722 cultured in BHIB medium assessed as reduction in bacterial growth incubated for 24 hrs by microdilution susceptibility test; type: functional; conditions: Enterococcus faecium, 50673722, 24 h; method in brief: as §3
Pseudomonas aeruginosa [20] = test: Antibacterial activity against multidrug-resistant Pseudomonas aeruginosa K44-24 producing imipenem-type carbapenemase-14 cultured in MHB medium assessed as reduction in bacterial growth incubated for 24 hrs by microdilution susceptibility test; type: functional; conditions: K44-24, 24 h; method in brief: as §1

SMILES | MIC (Pseudomonas aeruginosa [1]) | MIC (Acinetobacter baumannii [2]) | MIC (Escherichia coli [3]) | selectivity ratio [4] | MIC (Enterococcus faecium [5]) | MIC (Escherichia coli [6]) | EC50 (Erythrocyte) | MIC (Klebsiella pneumoniae [7]) | MIC (Staphylococcus aureus [8]) | selectivity ratio [9] | MIC (Pseudomonas aeruginosa [10]) | MIC (Staphylococcus aureus [11]) | MIC (Acinetobacter baumannii [12]) | MIC (Staphylococcus aureus [13]) | MIC [14] | MIC (Acinetobacter baumannii [15]) | MIC (Klebsiella pneumoniae [16]) | MIC (Pseudomonas aeruginosa [17]) | EC50 (MRC5) | MIC (Enterococcus faecium [18]) | further results
NCCNCC(CN)(Cc1ccc(F)c2ccccc12)Cc1ccc(F)c2ccccc12 | 16 µg/mL (≈ 36.9 µM) | 16 µg/mL (≈ 36.9 µM) | 8 µg/mL (≈ 18.5 µM) | 14 | 4 µg/mL (≈ 9.23 µM) | 8 µg/mL (≈ 18.5 µM) | 27 µg/mL (≈ 62.3 µM) | 4 µg/mL (≈ 9.23 µM) | 8 µg/mL (≈ 18.5 µM) | 7 | 16 µg/mL (≈ 36.9 µM) | 2 µg/mL (≈ 4.61 µM) | 8 µg/mL (≈ 18.5 µM) | 4 µg/mL (≈ 9.23 µM) | 1 µg/mL (≈ 2.31 µM) | 8 µg/mL (≈ 18.5 µM) | 8 µg/mL (≈ 18.5 µM) | 4 µg/mL (≈ 9.23 µM) | 9 µg/mL (≈ 20.8 µM) | 4 µg/mL (≈ 9.23 µM) | MIC (Enterococcus faecium [19]): 4 µg/mL (≈ 9.23 µM); MIC (Pseudomonas aeruginosa [20]): 16 µg/mL (≈ 36.9 µM)
N=C(N)NCCNC(=O)C(CNC(=N)N)(Cc1cc(Br)cc(Br)c1)Cc1cc(Br)cc(Br)c1 | 4 µg/mL (≈ 5.63 µM) | 16 µg/mL (≈ 22.5 µM) | 8 µg/mL (≈ 11.3 µM) | 206 | 4 µg/mL (≈ 5.63 µM) | 8 µg/mL (≈ 11.3 µM) | 206 µg/mL (≈ 290 µM) | 16 µg/mL (≈ 22.5 µM) | 2 µg/mL (≈ 2.81 µM) | 26 | 8 µg/mL (≈ 11.3 µM) | 1 µg/mL (≈ 1.41 µM) | 16 µg/mL (≈ 22.5 µM) | 2 µg/mL (≈ 2.81 µM) | 0.25 µg/mL (≈ 0.352 µM) | 16 µg/mL (≈ 22.5 µM) | 32 µg/mL (≈ 45 µM) | 4 µg/mL (≈ 5.63 µM) | > 64 µg/mL | 4 µg/mL (≈ 5.63 µM) | MIC (Enterococcus faecium [19]): 4 µg/mL (≈ 5.63 µM); MIC (Pseudomonas aeruginosa [20]): 16 µg/mL (≈ 22.5 µM)
N=C(N)NCCNC(=O)C(CNC(=N)N)(Cc1cc(C(F)(F)F)cc(C(F)(F)F)c1)Cc1cc(C(F)(F)F)cc(C(F)(F)F)c1 | 16 µg/mL (≈ 24 µM) | > 32 µg/mL | 32 µg/mL (≈ 47.9 µM) | 101 | 8 µg/mL (≈ 12 µM) | 32 µg/mL (≈ 47.9 µM) | 201 µg/mL (≈ 301 µM) | > 32 µg/mL | 8 µg/mL (≈ 12 µM) | 50 | 32 µg/mL (≈ 47.9 µM) | 2 µg/mL (≈ 3 µM) | > 32 µg/mL | 8 µg/mL (≈ 12 µM) | 0.5 µg/mL (≈ 0.749 µM) | > 32 µg/mL | > 32 µg/mL | 4 µg/mL (≈ 5.99 µM) | > 64 µg/mL | 8 µg/mL (≈ 12 µM) | MIC (Enterococcus faecium [19]): 8 µg/mL (≈ 12 µM); MIC (Pseudomonas aeruginosa [20]): 32 µg/mL (≈ 47.9 µM)
NCCNCC(CN)(Cc1cc(C(F)(F)F)cc(C(F)(F)F)c1)Cc1cc(C(F)(F)F)cc(C(F)(F)F)c1 | 32 µg/mL (≈ 56.2 µM) | 8 µg/mL (≈ 14 µM) | 8 µg/mL (≈ 14 µM) | 6 | 8 µg/mL (≈ 14 µM) | 8 µg/mL (≈ 14 µM) | 23 µg/mL (≈ 40.4 µM) | 8 µg/mL (≈ 14 µM) | 8 µg/mL (≈ 14 µM) | 6 | 16 µg/mL (≈ 28.1 µM) | 4 µg/mL (≈ 7.02 µM) | 8 µg/mL (≈ 14 µM) | 8 µg/mL (≈ 14 µM) | 1 µg/mL (≈ 1.76 µM) | 8 µg/mL (≈ 14 µM) | 16 µg/mL (≈ 28.1 µM) | 4 µg/mL (≈ 7.02 µM) | 14 µg/mL (≈ 24.6 µM) | 8 µg/mL (≈ 14 µM) | MIC (Enterococcus faecium [19]): 4 µg/mL (≈ 7.02 µM); MIC (Pseudomonas aeruginosa [20]): 32 µg/mL (≈ 56.2 µM)
